{
  "source": "ChEMBL document CHEMBL2010749",
  "about": "“Cytotoxic phloroglucinols from the leaves of Myrtus communis” (J Nat Prod, 2012)",
  "key": {"[1]": {"test_system": "Staphylococcus aureus", "experiment": "Antibacterial activity against Staphylococcus aureus ATCC 25923 after 20 hrs by doubling dilution method", "assay_type": "functional", "settings": "ATCC 25923, 20 h", "method_in_brief": "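Broth doubling-dilution in 96-well format: overnight nutrient-broth cultures (37 °C) adjusted to about 10^5 cells/mL; compound stocks in EtOH diluted 2-fold across wells in culture suspension. After 20 h at 37 °C in moist atmosphere, thiazolyl blue tetrazolium added, 4 h further incubation; living bacteria seen as violet turbid wells; MIC read as lowest inhibitory concentration.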"}, "[2]": {"test_system": "HepG2", "experiment": "Cytotoxicity against human HepG2 cells after 96 hrs", "assay_type": "functional, cell-based", "settings": "HepG2, 96 h"}, "[3]": {"test_system": "DU-145", "experiment": "Cytotoxicity against human DU145 cells after 96 hrs", "assay_type": "functional, cell-based", "settings": "DU-145, 96 h"}, "[4]": {"experiment": "Selectivity ratio of IC50 for human CRL7065 to MIC for Staphylococcus aureus ATCC 25923", "assay_type": "functional"}, "[5]": {"test_system": "MT4", "experiment": "Cytotoxicity against human MT4 cells after 96 hrs", "assay_type": "functional, cell-based", "settings": "MT4, 96 h"}},
  "data": [
    {"smiles": "CC(C)C(=O)c1c(O)c([C@H](C2=C(O)C(C)(C)C(=O)C(C)(C)C2=O)C(C)C)c2c3c1OC(C)(C)C[C@H]3[C@H]1C(C)(C)C(=O)C(C)(C)[C@@]1(O)O2", "note": "(relative stereo)", "values": [
      {"measurement": "MIC", "setting": "[1]", "value": 0.38, "unit": "µM"},
      {"measurement": "IC50", "setting": "[2]", "value": 4, "unit": "µM"},
      {"measurement": "IC50", "setting": "[3]", "value": 3, "unit": "µM"},
      {"measurement": "Ratio", "setting": "[4]", "value": 35},
      {"measurement": "IC50", "setting": "[5]", "value": 2.1, "unit": "µM"}
    ]},
    {"smiles": "C=C1CC[C@]2(C)OC3=C(C(=O)C(C)(C)C(=O)C3(C)C)[C@@H](C(C)C)[C@@H]2[C@H]1C1CCCC1(C)C", "note": "(relative stereo)", "values": [
      {"measurement": "MIC", "setting": "[1]", "value": "> 560", "unit": "µM"},
      {"measurement": "IC50", "setting": "[5]", "value": "> 100", "unit": "µM"}
    ]},
    {"smiles": "CC(C)[C@@H]1C[C@@]2(CC[C@]3(C(C)C)C[C@H]23)OC2=C1C(=O)C(C)(C)C(=O)C2(C)C", "note": "(relative stereo)", "values": [
      {"measurement": "MIC", "setting": "[1]", "value": "> 560", "unit": "µM"},
      {"measurement": "IC50", "setting": "[5]", "value": 41.4, "unit": "µM"}
    ]},
    {"smiles": "CC[C@@]1(O)C(=O)OCc2c1cc1n(c2=O)Cc2cc3ccccc3nc2-1", "note": "[CAMPTOTHECIN]", "values": [
      {"measurement": "IC50", "setting": "[2]", "value": 0.02, "unit": "µM"},
      {"measurement": "IC50", "setting": "[3]", "value": 0.015, "unit": "µM"}
    ]},
    {"smiles": "O=C(N[C@H](CO)[C@H](O)c1ccc([N+](=O)[O-])cc1)C(Cl)Cl", "note": "[CHLORAMPHENICOL]", "values": [
      {"measurement": "MIC", "setting": "[1]", "value": 4, "unit": "µM"}
    ]},
    {"smiles": "COc1cc([C@@H]2c3cc4c(cc3[C@@H](O[C@@H]3O[C@@H]5CO[C@@H](C)O[C@H]5[C@H](O)[C@H]3O)[C@H]3COC(=O)[C@H]23)OCO4)cc(OC)c1O", "note": "[ETOPOSIDE]", "values": [
      {"measurement": "IC50", "setting": "[2]", "value": 4, "unit": "µM"},
      {"measurement": "IC50", "setting": "[3]", "value": 3, "unit": "µM"},
      {"measurement": "IC50", "setting": "[5]", "value": 0.09, "unit": "µM"}
    ]},
    {"smiles": "CC(C)C(=O)c1c(O)c([C@H](C2=C(O)C(C)(C)C(=O)C(C)(C)C2=O)C(C)C)c(O)c([C@H](C2=C(O)C(C)(C)C(=O)C(C)(C)C2=O)C(C)C)c1O", "note": "[MYRTUCOMMULONE A]", "values": [
      {"measurement": "MIC", "setting": "[1]", "value": 2.2, "unit": "µM"},
      {"measurement": "IC50", "setting": "[2]", "value": 6, "unit": "µM"},
      {"measurement": "IC50", "setting": "[3]", "value": 5, "unit": "µM"},
      {"measurement": "IC50", "setting": "[5]", "value": 4.7, "unit": "µM"}
    ]}
  ]
}
